Active and inactive are the calls of the source.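 Rule for the calls, unless noted: active = visually confirmed hit in the image check and inhibition above 20%; inconclusive = visually confirmed hit but inhibition not above 20%; inactive = no visual hit in the image check.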
Key:
[1] = inhibitors of TNFa-induced NFkB p65 translocation, primary screen, imaging, HUVEC, MLSMR starter and 10KST1 sets (AID 438;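 active = inhibition above 20% together with a positive visual image hit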;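 note: compound added about 3h40 before a 20 min TNFalpha stimulation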;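 for inhibition: signal is the nuclear over cytoplasmic p65 intensity ratio per well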); conditions: HUVEC TNFa-induced p65 nuclear translocation; cell count: measured here: nuclei count (cytotoxicity indicator), at 2.08 µM; inhibition: at 2 µM, stronger effect = higher value, 0% TNFa-plus-vehicle, 100% no-TNFa wells
[2] = endothelial E-selectin expression blockers – imaging, HUVEC, immunofluorescence, MLSMR starter and 10KST1 sets, primary screen (AID 487); conditions: HUVEC TNFalpha-induced E-selectin immunofluorescence imaging, at 2 µM; inhibition: stronger effect = higher value; nuclei count: measured here: cell number, toxicity;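 for inhibition: signal is fraction of cell area covered by stained E-selectin grains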;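 for nuclei count: 100% = median nuclei count of all wells on the same plate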
[3] = Primary imaging screen for DUSP6 inhibitors that restore phospho-Erk in transfected HeLa cells, chemical complementation (AID 609;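 active = compounds giving at least 50% inhibition in the cell-based MKP-3 phosphatase rescue imaging test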;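 for inhibition: phospho-Erk level distribution per well compared with pooled transfected vehicle control wells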); conditions: HeLa MKP-3 transfected, phospho-Erk imaging KS statistic, at 10 µM, cells stimulated with TPA for 15 min
[4] = biological target: Dual specificity protein phosphatase 6 (Homo sapiens) (UniProt Q16828); test: as above; conditions: HeLa MKP-3 transfected, phospho-Erk imaging KS statistic; at 10 µM; stronger effect = higher value; cells stimulated with TPA for 15 min
Sequence of Dual specificity protein phosphatase 6 (Homo sapiens) (Q16828 whole entry, looked up): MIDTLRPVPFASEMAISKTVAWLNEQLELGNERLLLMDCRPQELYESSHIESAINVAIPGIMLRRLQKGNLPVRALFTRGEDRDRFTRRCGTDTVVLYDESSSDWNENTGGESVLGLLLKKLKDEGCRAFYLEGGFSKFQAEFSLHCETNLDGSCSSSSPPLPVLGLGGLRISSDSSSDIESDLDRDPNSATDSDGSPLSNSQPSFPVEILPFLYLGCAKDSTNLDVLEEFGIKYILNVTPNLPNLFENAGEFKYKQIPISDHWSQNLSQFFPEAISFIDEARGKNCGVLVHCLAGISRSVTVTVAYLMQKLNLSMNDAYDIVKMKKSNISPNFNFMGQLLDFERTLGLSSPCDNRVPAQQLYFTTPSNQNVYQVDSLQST

[5] = biological target: Voltage-gated potassium channel subunit beta-2 (Rattus norvegicus) (UniProt P62483); test: inhibitors of rat Kvbeta2 reductase activity – biochemical, NADPH fluorescence, primary screen (AID 622;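 active = fluorescence slope higher than the sample average by over 3 SD, cut at about -0.22 in these data, passing the limit was not always enough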;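 note: slope of raw intensity against log time taken from 70 to 1610 s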); conditions: recombinant KvBeta, 4-cyanobenzaldehyde reduction, at 10 µM, stronger effect = higher value
Sequence of Voltage-gated potassium channel subunit beta-2 (Rattus norvegicus) (P62483 whole entry, looked up): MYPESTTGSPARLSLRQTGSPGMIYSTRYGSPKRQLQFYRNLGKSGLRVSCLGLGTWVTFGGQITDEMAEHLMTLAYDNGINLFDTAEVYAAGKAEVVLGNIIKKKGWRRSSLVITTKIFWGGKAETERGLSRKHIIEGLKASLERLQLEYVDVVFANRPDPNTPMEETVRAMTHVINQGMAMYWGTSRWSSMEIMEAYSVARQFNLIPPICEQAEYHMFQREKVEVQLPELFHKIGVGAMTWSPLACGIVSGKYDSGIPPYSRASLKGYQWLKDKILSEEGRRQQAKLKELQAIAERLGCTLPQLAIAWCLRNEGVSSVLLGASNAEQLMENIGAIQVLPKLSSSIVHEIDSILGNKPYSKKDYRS

[6] = biological target: Voltage-gated potassium channel subunit beta-2 (Rattus norvegicus) (UniProt P62483); test: enhancers of rat Kvbeta2 NADPH turnover – biochemical, NADPH fluorescence, primary screen (AID 623;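 active = NADPH fluorescence slope more negative than the mean of all samples by about 3 SD, 99.7% confidence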;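 note: fluorescence intensity change per second fitted from 20 to 320 s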); conditions: Recombinant KvBeta, NADPH fluorescence decrease slope, 10 min; at 10 µM; stronger effect = lower value
[7] = biological target: Muscarinic acetylcholine receptor M4 (Homo sapiens) (UniProt P08173); test: M4-linked GIRK flux change, two-sided – cell-based, HEK293 M4/GIRK, thallium flux, BTC-AM, M4 allosteric agonist project, primary screen (AID 625;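 active = fluorescence slope after compound addition differing from the mean of all tested samples at 99.7% confidence, mostly higher but some lower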;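 note: thallium influx through GIRK channels coupled to M4 in HEK293 cells with BTC-AM dye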); conditions: at 10 µM, actives lie on both sides
Sequence of Muscarinic acetylcholine receptor M4 (Homo sapiens) (P08173 whole entry, looked up): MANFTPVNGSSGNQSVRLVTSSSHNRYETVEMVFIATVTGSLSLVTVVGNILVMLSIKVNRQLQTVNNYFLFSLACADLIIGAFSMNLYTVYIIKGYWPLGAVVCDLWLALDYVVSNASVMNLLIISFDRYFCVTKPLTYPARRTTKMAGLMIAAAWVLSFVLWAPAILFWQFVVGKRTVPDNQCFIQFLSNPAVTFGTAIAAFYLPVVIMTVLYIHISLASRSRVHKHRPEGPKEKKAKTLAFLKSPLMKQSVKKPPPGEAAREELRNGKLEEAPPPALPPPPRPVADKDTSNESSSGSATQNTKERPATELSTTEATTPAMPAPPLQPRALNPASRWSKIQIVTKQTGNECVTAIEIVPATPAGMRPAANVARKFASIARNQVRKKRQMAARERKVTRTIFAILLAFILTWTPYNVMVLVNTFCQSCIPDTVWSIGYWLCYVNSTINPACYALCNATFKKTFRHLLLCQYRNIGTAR
In short: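 Material: HEK293 cells with M4 receptor and GIRK channels; Times: cells overnight at 37 °C, BTC-AM loading 1 h, reads 2 min total; Technique: kinetic BTC-AM fluorescence sampled at 1 Hz, 10 s pre-addition baseline; Read-out basis: slope over 15–24 s of trace normalized to starting intensity; Controls: carbachol positive, DMSO negative.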

[8] = inhibitors of larval lipid processing in zebrafish, primary screen, whole organism, PED6 fluorescence, gall bladder and intestine (AID 686;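 active = a full or partial loss of lipid-probe fluorescence in the fish gall bladder, intestine or both, judged by eye; inactive = no fluorescence loss, or compound toxic to the fish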;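 note: larvae 5 to 7 days old with five fish per well; signal comes from phospholipase A2 cleavage of quenched PED6 carried via bile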); conditions: Zebrafish larvae PED6 lipid processing, fluorescence scoring; screened at 20 µM (by protocol)
In short: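 Incubation: overnight exposure of larvae to compound plus PED6 / Test system: live zebrafish larvae aged 5-7 days, whole organism / Amount: 5 larvae per well / Read-out basis: visual per-well fluorescence inhibition score / Signal: visual fluorescence microscopy scoring of gall bladder, gut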

[9] = loss of swimming-algae plug formation – whole organism, Chlamydomonas reinhardtii, WT vs cilia-less mutant, absorbance, 96-well, primary screen (AID 463189;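 active = inhibition at or above 50% relative to wild type and mutant plate controls; inactive = inhibition below 50%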;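 note: 0% = wild type cc124 cells in DMSO and 100% = ciliumless bld1 mutant cells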); conditions: Chlamydomonas reinhardtii gravitaxis, OD600 absorbance, 2 days; at 10 µM; stronger effect = higher value
[10] = measured here: cell density z-score
[11] = measured here: nuclear c-Myc green intensity z-score
[12] = measured here: nuclear pErk red intensity z-score, stronger effect = higher value

SMILES | cell count [1] | inhibition [1] | inhibition [2] | nuclei count [2] | z-score [3, 10] | z-score [3, 11] | z-score [3, 12] | inhibition [4] | fluorescence slope [5] | NADPH fluorescence slope [6] | fluorescence slope [7] | outcome [8] | inhibition [9]
N/C(=N\S(=O)(=O)c1ccc(Cl)s1)c1ccccc1 | 671 | -8.3% (inactive) | -77.1% (inactive) | 150% | 1.62 | -1.89 | -1.41 | 7.83% (inactive) | -0.473 (inactive) | -4.6e-05 (inactive) | 0.00465 (inactive) | inactive | 19.3% (inactive)
Clc1ccc(-n2ncc3c(NCc4ccco4)ncnc32)cc1 | 582 | -17.4% (inactive) | 19.7% (inactive) | 154% | 0.502 | -0.386 | 0.00112 | 19.4% (inactive) | -0.339 (inactive) | -2.6e-05 (inactive) | 0.00727 (inactive) | inactive | 45.5% (inactive)
O=C(c1cc(N2CCCCC2)nc2ccccc12)N1CCOCC1 | 627 | 3.5% (inactive) | -37.7% (inactive) | 159% | -1.1 | 2.14 | 1.42 | -15% (inactive) | -0.422 (inactive) | -1.2e-05 (inactive) | 0.0052 (inactive) | inactive | 1.82% (inactive)
Cc1ccc(C(=O)NCC(C)(C)O)cc1 | 554 | -5.3% (inactive) | -1.3% (inactive) | 87.7% | -0.652 | -0.297 | -0.959 | -3.95% (inactive) | -0.473 (inactive) | -8.2e-05 (inactive) | 0.00553 (inactive) | inactive | -5.2% (inactive)
Cc1cccc(NC(=O)c2cc(N3CCOCC3)nc3ccccc23)c1 | 620 | -13.1% (inactive) | -446% (inactive) | 148% | -1.06 | 1.5 | 2.96 | -11.5% (inactive) | -0.438 (inactive) | -7.5e-05 (inactive) | 0.00519 (inactive) | inactive | -4.1% (inactive)
O=C(NCC(F)(F)F)Nc1nnc(C(F)(F)F)s1 | 731 | 2.9% (inactive) | -80.8% (inactive) | 166% | -0.948 | -0.154 | 0.77 | 27.5% (inactive) | -0.429 (inactive) | -5.4e-05 (inactive) | 0.00508 (inactive) | inactive | -1.99% (inactive)
CC(NC(=O)Nc1cccnc1)(C(F)(F)F)C(F)(F)F | 706 | -5.1% (inactive) | -177% (inactive) | 184% | 0.533 | -0.524 | 0.0759 | 7.93% (inactive) | -0.454 (inactive) | -0.000301 (inactive) | 0.00556 (inactive) | inactive | 0.542% (inactive)
CCOC(=O)c1[nH]c2ccccc2c1NC(=O)CN(C)C | 656 | 2.2% (inactive) | -136% (inactive) | 180% | 0.955 | 0.5 | -0.213 | 7.93% (inactive) | -0.476 (inactive) | -4.7e-05 (inactive) | 0.00584 (inactive) | inactive | -6.18% (inactive)
CCOC(=O)c1c2c(c(=S)n(-c3ccccc3)c1N)CCC2 | 569 | -8.6% (inactive) | -65.1% (inactive) | 135% | -0.086 | 1.03 | -0.638 | -3.95% (inactive) | -0.463 (inactive) | -9.5e-05 (inactive) | 0.00449 (inactive) | inactive | 9.7% (inactive)
COC(=O)C(NC(=O)c1ccco1)(Nc1nc(C)cs1)C(F)(F)F (stereo not given) | 365 | -1.1% (inactive) | -89.2% (inactive) | 178% | -0.487 | 0.248 | 1.38 | -6.59% (inactive) | -0.459 (inactive) | -9.6e-05 (inactive) | 0.00502 (inactive) | inactive | 14.1% (inactive)
Cc1ccc2[nH]c3c(c2c1)CN(C(=O)CN1CC(C)OC(C)C1)CC3 (stereo not given) | 409 | -6.9% (inactive) | -299% (inactive) | 169% | 1.01 | 0.157 | -0.0941 | 3.42% (inactive) | -0.466 (inactive) | -0.000107 (inactive) | 0.00334 (inactive) | inactive | 26.6% (inactive)
O=c1[nH]c2cnccc2n1-c1ccccc1 | 546 | 1.5% (inactive) | -390% (inactive) | 162% | 1.25 | -0.89 | -1.07 | 9.91% (inactive) | -0.404 (inactive) | -4.6e-05 (inactive) | 0.00569 (inactive) | inactive | -6.57% (inactive)
Cn1c(CSc2ncn[nH]2)nc2ccccc21 | 537 | -6.4% (inactive) | -75.5% (inactive) | 122% | -3.21 | 1.73 | 1.28 | 20.2% (inactive) | -0.49 (inactive) | -0.000116 (inactive) | 0.00416 (inactive) | inactive | -14.5% (inactive)
C=CCN1C(=O)CC(C(=O)NC)SC1=Nc1ccc(C(=O)OCC)cc1 (stereo not given) | 634 | 12.2% (inactive) | -19.2% (inactive) | 105% | -0.632 | 0.636 | -0.397 | -2.09% (inactive) | -0.407 (inactive) | -5.9e-05 (inactive) | 0.00387 (inactive) | inactive | 6.38% (inactive)
CCc1nc2n[nH]c(N)c2c2c1CSC(C)(C)C2 | 644 | -0.8% (inactive) | -44.1% (inactive) | 168% | -1.43 | 0.647 | 2.27 | -15% (inactive) | -0.458 (inactive) | -5.1e-05 (inactive) | 0.00446 (inactive) | inactive | 12.1% (inactive)
Cc1ccc(-n2[nH]c(C)c(C=Nc3cc(C)ccn3)c2=O)cc1 | 512 | 3% (inactive) | 4.6% (inactive) | 87.7% | -0.346 | -0.03 | 0.605 | -13.3% (inactive) | -0.459 (inactive) | -3.6e-05 (inactive) | 0.0056 (inactive) | inactive | 51.3% (active)
COc1ccc(C(=O)OC(C)CN2CCN(C)CC2)cc1OC (stereo not given) | 386 | 2.6% (inactive) | -35.7% (inactive) | 154% | -1.91 | 0.605 | 1.37 | -11% (inactive) | -0.446 (inactive) | -9.4e-05 (inactive) | 0.00501 (inactive) | inactive | 21.4% (inactive)
CCN(CC)c1ccc(C2Nc3cccc4cccc(c34)N2)c(O)c1 | 571 | 2.2% (inactive) | -102% (inactive) | 134% | 0.205 | -0.845 | -0.409 | -0.584% (inactive) | -0.397 (inactive) | -7.3e-05 (inactive) | 0.00286 (inactive) | active; no signal in gallbladder and intestine | 40% (inactive)
Cc1cc(C)n(-c2c(F)c(F)c(CN3CCCCC3)c(F)c2F)n1 | 557 | 6.8% (inactive) | 29.4% (inactive) | 107% | -0.661 | 0.711 | -1.05 | 17.8% (inactive) | -0.349 (inactive) | 1.9e-06 (inactive) | 0.00483 (inactive) | inactive | 26% (inactive)
COCCNC(=O)C(C#N)c1nc2ccccc2nc1N1CCN(Cc2ccc3c(c2)OCO3)CC1 (stereo not given) | 737 | -8.1% (inactive) | 11.8% (inactive) | 172% | -1.49 | 1.08 | 1.16 | -2.09% (inactive) | -0.474 (inactive) | -0.000128 (inactive) | 0.00436 (inactive) | inactive | 4.28% (inactive)
Cc1ccccc1-n1c(=O)/c(=C\c2ccco2)s/c1=C(/C#N)C(=O)Nc1ccccc1 | 677 | -5.8% (inactive) | -17.2% (inactive) | 151% | 0.299 | -0.624 | -0.976 | 9.37% (inactive) | -0.475 (inactive) | -4.4e-05 (inactive) | 0.00343 (inactive) | inactive | -0.051% (inactive)
CC(=O)c1ccc(C#CC(C)(C)O)s1 | 496 | -2.5% (inactive) | -51.1% (inactive) | 126% | -0.749 | 0.398 | 0.00406 | -3.97% (inactive) | -0.386 (inactive) | -7.4e-05 (inactive) | 0.00521 (inactive) | inactive | -7.15% (inactive)
COc1cc(Cn2ccnc2)c(OC)cc1Cn1ccnc1 | 588 | 0.1% (inactive) | -64% (inactive) | 154% | 0.988 | 1.55 | 0.136 | 1.63% (inactive) | -0.422 (inactive) | -0.000118 (inactive) | 0.0052 (inactive) | inactive | 10.7% (inactive)
COC(=O)COc1ccc(Oc2nc(SC)nc(N(C)C)n2)nn1 | 345 | -16.3% (inactive) | -54.5% (inactive) | 109% | -0.468 | -0.441 | -0.861 | -3.95% (inactive) | -0.461 (inactive) | -8.1e-05 (inactive) | 0.00594 (inactive) | inactive | -8.33% (inactive)
COc1cc(C2C(C(C)=O)=C(O)C(=O)N2c2ccc(Br)cn2)ccc1O (stereo not given) | 406 | -8.5% (inactive) | -148% (inactive) | 180% | -0.216 | -0.848 | 0.128 | -2.59% (inactive) | -0.446 (inactive) | -0.000114 (inactive) | 0.00394 (inactive) | inactive | 23.7% (inactive)

Reference: PubChem BioAssay
